In article PMC6218015 (ACS Chemical Biology, 2017):

Experiments:
[1] = target: T1, GFP-tagged full-length wild type ATAD2 in MCF7 cells (Homo sapiens, UniProt Q6PL18); experiment: Fluorescence recovery after photobleaching; format: cell-based
T1 sequence (Q6PL18 1-1390): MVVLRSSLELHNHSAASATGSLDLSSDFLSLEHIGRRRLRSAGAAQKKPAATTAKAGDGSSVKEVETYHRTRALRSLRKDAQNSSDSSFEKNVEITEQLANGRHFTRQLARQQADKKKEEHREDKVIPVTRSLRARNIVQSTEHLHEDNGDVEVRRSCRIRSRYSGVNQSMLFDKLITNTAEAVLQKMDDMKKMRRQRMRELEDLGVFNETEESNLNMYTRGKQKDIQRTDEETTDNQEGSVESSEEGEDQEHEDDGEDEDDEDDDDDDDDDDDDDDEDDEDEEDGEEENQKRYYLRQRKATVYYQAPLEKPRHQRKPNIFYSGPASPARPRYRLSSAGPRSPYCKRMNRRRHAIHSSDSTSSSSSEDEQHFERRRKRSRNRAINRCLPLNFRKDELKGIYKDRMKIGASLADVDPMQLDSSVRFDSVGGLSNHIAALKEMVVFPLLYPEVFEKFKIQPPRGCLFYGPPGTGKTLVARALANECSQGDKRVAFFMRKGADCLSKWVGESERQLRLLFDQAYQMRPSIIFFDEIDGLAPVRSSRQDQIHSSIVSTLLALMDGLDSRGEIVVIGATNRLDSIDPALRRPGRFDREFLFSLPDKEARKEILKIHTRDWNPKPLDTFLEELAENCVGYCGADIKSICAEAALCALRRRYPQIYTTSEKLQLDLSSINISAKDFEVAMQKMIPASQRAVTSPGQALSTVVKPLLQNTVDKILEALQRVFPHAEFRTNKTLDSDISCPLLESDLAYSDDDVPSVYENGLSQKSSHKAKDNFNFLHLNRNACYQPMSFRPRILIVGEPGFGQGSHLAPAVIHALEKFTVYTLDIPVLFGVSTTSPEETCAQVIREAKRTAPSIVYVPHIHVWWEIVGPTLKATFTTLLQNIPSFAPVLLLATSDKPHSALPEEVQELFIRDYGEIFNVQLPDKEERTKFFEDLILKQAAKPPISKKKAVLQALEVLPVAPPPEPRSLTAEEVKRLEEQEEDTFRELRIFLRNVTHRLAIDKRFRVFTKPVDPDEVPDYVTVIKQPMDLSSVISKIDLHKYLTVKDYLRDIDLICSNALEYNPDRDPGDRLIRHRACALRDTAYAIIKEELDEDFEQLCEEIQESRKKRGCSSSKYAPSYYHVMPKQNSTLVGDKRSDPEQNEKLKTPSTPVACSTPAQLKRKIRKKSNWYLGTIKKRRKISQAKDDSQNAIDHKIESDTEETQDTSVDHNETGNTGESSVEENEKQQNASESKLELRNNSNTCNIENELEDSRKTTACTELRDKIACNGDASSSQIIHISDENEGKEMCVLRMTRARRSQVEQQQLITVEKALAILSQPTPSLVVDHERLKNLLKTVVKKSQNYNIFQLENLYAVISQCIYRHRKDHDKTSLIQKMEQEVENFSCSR
Summary of the method: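 MCF7 cells transfected with GFP-tagged full-length wild-type ATAD2; BD-mutant and ATPase-mutant constructs run as comparators. Cells treated with 1 μM test compound for 1 h, then a defined area photobleached. Half fluorescence recovery time measured in the bleached area from at least 15 cells per group, reported as mean with standard error of the mean.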

[2] = target: T2, tag-free ATAD2 (Homo sapiens, UniProt Q6PL18); experiment: Native mass spectrometry; format: binding; conditions: 10 μM ATAD2 BD, 5 μM compound
T2 sequence (Q6PL18 981-1108): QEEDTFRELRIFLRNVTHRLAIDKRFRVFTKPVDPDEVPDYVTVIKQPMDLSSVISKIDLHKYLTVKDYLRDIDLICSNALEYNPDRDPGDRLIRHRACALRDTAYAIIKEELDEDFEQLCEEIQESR

[3] = target: T3, ATAD2 (Homo sapiens, UniProt Q6PL18); experiment: BROMOscan; format: binding
T3 sequence (Q6PL18 981-1108 limits assumed): T2 sequence (Q6PL18 981-1108)

[4] = Permeability; format: in vitro ADME; conditions: Caco-2 assay
[5] = test system: HMEC nontransformed mammary epithelial cells; experiment: Growth inhibition of nontransformed cells; format: cell-based; conditions: HMEC vs MCF7 and MDA-MB-231
[6] = test system: panel of 354 kinases; experiment: Kinase panel overall; format: biochemical, human
[7] = target: T4, GST-ATAD2 BD (Homo sapiens, UniProt Q6PL18); experiment: Microscale thermophoresis; format: binding; conditions: MST
T4 sequence (Q6PL18 981-1108): T2 sequence (Q6PL18 981-1108)
Summary of the method: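 Fluorescence-labeled GST-ATAD2 incubated with vehicle or increasing test compound concentrations. Thermophoresis traces recorded in real time. Averaged steady-state MST signals plotted against dose and fitted to a 1:1 binding model to derive KD.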

[8] = target: T5, His-ATAD2 BD (Homo sapiens, UniProt Q6PL18); experiment: AlphaScreen binding competition assay, tetra-acetylated H4 peptide
T5 sequence (Q6PL18 981-1108): T2 sequence (Q6PL18 981-1108)
Summary of the method: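 Competition for binding of acetylated histone H4 N-terminal peptides to the ATAD2 bromodomain, titrated with increasing test compound. TR-FRET read-out for mono- and tetra-acetylated peptides; AlphaScreen read-out for the tetra-acetylated peptide. Normalized signals plotted against compound dose and fitted to a four-parameter logistic equation to obtain IC50.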

[9] = test system: other members of the BD family; experiment: TSA bromodomain selectivity panel; format: binding; conditions: 10 μM
Summary of the method: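 Thermal shift assay across the bromodomain family. Melting curves of each bromodomain were acquired with 10 μM test compound or with vehicle. Compound effects were taken from the melting-curve comparison and mapped onto the bromodomain phylogenetic tree.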

[10] = target: T6, FLAG tagged ATAD2 (342 - 1390) (Homo sapiens, UniProt Q6PL18); experiment: AlphaScreen, ATAD2 construct including the ATPase domain; format: binding; conditions: larger ATAD2 construct including the ATPase domain
T6 sequence (Q6PL18 342-1390): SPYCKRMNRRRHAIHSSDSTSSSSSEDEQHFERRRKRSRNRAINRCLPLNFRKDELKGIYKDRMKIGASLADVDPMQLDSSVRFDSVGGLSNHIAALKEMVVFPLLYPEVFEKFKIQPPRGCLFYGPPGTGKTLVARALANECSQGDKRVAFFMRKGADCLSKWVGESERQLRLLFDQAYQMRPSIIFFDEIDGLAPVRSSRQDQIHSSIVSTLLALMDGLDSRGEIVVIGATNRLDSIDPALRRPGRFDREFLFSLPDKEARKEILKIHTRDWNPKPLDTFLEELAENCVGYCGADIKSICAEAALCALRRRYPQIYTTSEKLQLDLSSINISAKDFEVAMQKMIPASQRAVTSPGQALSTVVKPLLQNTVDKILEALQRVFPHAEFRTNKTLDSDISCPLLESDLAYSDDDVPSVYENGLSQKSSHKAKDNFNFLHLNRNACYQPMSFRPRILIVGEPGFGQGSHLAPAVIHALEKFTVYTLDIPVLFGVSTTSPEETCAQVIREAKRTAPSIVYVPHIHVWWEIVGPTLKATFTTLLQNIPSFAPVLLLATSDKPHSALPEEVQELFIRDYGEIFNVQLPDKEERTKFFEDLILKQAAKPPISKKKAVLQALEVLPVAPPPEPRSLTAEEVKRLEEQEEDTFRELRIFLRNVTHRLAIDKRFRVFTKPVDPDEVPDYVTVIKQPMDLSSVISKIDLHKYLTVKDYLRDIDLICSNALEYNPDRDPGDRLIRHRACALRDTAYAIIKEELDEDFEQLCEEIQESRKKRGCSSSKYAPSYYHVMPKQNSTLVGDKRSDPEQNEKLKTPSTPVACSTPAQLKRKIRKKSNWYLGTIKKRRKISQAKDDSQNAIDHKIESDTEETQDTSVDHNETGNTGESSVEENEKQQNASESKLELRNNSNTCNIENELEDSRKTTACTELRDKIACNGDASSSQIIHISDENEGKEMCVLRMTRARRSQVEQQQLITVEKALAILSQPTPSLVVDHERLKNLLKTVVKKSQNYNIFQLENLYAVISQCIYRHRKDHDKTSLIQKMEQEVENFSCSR
Summary of the method: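 Binding competition between ATAD2 and an acetylated histone H4 peptide, read by AlphaScreen over increasing test compound concentrations. Signals were normalized, plotted against dose and fitted to a four-parameter logistic equation to give potency.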

[11] = test system: ATAD2 target genes in MCF7 cells; experiment: Gene expression study with quantitative PCR; format: cell-based; conditions: MCF7, 24 h, up to 6.67 µM
[12] = target: T7, untagged ATAD2 BD (Homo sapiens, UniProt Q6PL18); experiment: Size exclusion chromatography; format: binding; conditions: molar ratio 1:1
T7 sequence (Q6PL18 981-1108): T2 sequence (Q6PL18 981-1108)

In the case of `COc1cc(Cl)c(C(=O)N[C@@H](CN[C@H]2CC[C@@H](N)CC2)Cc2ccc(C#N)cc2)cc1-c1ccc(CN[C@H](C)c2ccc(C)cc2)o1` [BAY-850], the “concentration of maximal on-target cellular activity” value ([1]; FRAP, MCF7) is reported as 1 µM, the “Recovery t1/2” value ([1]; MCF7 cells, 1 μM for 1 h, mean ± SEM) is reported as 6.3 ± 1.2 s and the “binding to ATAD2 by native MS” value [2] is reported as “one BAY-850 molecule binds to an ATAD2 dimer”. The Kd [3] was 115 nM, the “permeability” value [4] was “moderate permeability” and the “growth inhibition of nontransformed vs cancer cells” value [5] was “similarly active on the nontransformed and cancer cells”. The “inhibitory activity in kinase panel” value [6] was “no inhibitory activity”, the Kd [7] was 85 nM and the IC50 [8] was 157 nM. For the same molecule, the “effect on thermal stability of other BD family members” value [9] was “not observed for other members of the BD family”, the “inhibition of tetra-acetylated H4 peptide binding” value [10] was “inhibited tetra-acetylated H4 peptide binding” and the “expression of ATAD2 target genes” value [11] was “did not affect the expression”. The “ATAD2 dimerisation in SEC elution profile” value [12] was “compound-induced shift from the ATAD2-monomer to ATAD2-dimer form”.
